Experimental data collected from several papers.
Protocols differ between the studies behind these lines.
Target: Serine/threonine-protein kinase NLK (NLK, Homo sapiens, UniProt Q9UBE8)
Sequence (Q9UBE8 1-527, as in one of the studies): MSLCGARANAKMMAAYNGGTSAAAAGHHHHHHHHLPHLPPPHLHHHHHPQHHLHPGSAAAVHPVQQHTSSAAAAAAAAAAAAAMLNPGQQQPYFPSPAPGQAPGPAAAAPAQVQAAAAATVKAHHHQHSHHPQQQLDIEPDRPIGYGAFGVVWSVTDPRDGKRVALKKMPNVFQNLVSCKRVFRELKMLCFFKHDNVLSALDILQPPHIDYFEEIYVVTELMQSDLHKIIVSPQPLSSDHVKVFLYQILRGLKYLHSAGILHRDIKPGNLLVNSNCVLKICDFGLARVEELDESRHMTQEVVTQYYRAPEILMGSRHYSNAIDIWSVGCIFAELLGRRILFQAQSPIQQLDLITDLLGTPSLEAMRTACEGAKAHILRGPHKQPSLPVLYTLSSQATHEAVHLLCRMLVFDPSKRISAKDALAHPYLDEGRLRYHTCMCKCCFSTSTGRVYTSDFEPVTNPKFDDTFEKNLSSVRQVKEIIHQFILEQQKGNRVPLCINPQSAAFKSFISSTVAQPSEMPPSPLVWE

For `CN(c1nccc(-c2cnn3ncccc23)n1)C1CC1`, the remaining binding was 77% (binding; 1 µM).
The remaining binding of `O=C(Nc1c[nH]nc1C(=O)NC1CCNCC1)c1cc(F)cc(F)c1` is reported as 90% (binding, competition with immobilised ligand; 1 µM).
The remaining binding of `O=C(Nc1ccc(Oc2ccc(F)cc2)cc1)N1CCc2ncccc2[C@H]1c1ccc(F)cc1` is reported as 87% (cell-free assay, competition with immobilised ligand; 1 µM).
For `N[C@H]1CCN(c2nccc(-c3cnn4ncccc34)n2)C1`, the remaining binding was 76% (binding; 1 µM).
The remaining binding of `COc1ccc2c(c1)O[C@@H](c1ccc(OC)c(OC)c1)C[C@H]2NC(=O)C1(c2ccc3c(c2)OC(F)(F)O3)CC1` is reported as 100% (cell-free assay, competition with immobilised ligand; 1 µM).
For `Nc1ncc2c(n1)-c1c([nH]c3ccc(C#CC4CC4)cc13)CCCC2`, the remaining binding was 85% (binding, competition with immobilised ligand; 1 µM).
The remaining binding of `CN(CCCC(F)(F)F)c1nccc(-c2cnn3ncccc23)n1` is reported as 66% (binding; 1 µM).
`CN([C@@H]1CCc2c(CC(=O)O)c3cc(S(C)(=O)=O)ccc3n2C1)S(=O)(=O)c1ccc(F)cc1` has a remaining binding of 100% (cell-free assay, competition with immobilised ligand; 1 µM).
`C[C@@H]1CCN(c2nccc(-c3cnn4ncccc34)n2)C1` has a remaining binding of 70% (binding; 1 µM).
`c1cncc(-c2cccc(Nc3nccc(NC4CCCCC4)n3)c2)c1` has a remaining binding of 67% (binding, competition with immobilised ligand; 10 µM).
`Cc1c(C(=O)O)cc(-c2ccc(C3CCNCC3)cc2)c2ccc(-c3ccc(C(F)(F)F)cc3)cc12` has a remaining binding of 100% (binding, competition with immobilised ligand; 1 µM).
`C[C@@H](c1ccc(-n2cnc3c(N)ncnc32)cc1)N1CCc2nn(C)c(Cc3ccccc3)c2C1=O` gave a remaining binding of 80% (binding, competition with immobilised ligand; 0.1 µM).
For `COc1ncc2cc3ccccc3nc2c1C#N`, the remaining binding was 100% (binding, competition with immobilised ligand; 5 µM).
`CC1CCCN1c1nccc(-c2cnn3ncccc23)n1` (stereo not shown) gave a remaining binding of 78% (binding; 1 µM).
`O=C(NCCCN1CCOCC1)c1ccc(Nc2nccc(-c3cc4ccccc4s3)n2)cc1` gave a remaining binding of 94% (binding, competition with immobilised ligand; 1 µM).
The remaining binding of `CN(C)c1nccc(-c2cnn3ncccc23)n1` is reported as 100% (binding; 1 µM).
`O=C(c1ccc(Nc2ncc(Cl)c(-c3ccc(Cl)s3)n2)cc1)N1CCC(N2CCCC2)CC1` gave a remaining binding of 98% (binding, competition with immobilised ligand; 1 µM).
`CS(=O)(=O)NCC[C@H](NC(=O)c1cncc2c1cnn2-c1ccc(F)cc1)c1ccnc(S(C)(=O)=O)c1` has a remaining binding of 100% (cell-free assay, competition with immobilised ligand; 1 µM).
`c1cnn2ncc(-c3ccnc(N4CCC45COC5)n3)c2c1` gave a remaining binding of 87% (binding; 1 µM).
`CO[C@@H](C)c1c(Nc2ccc([C@@H](N(C)C(=O)C3CCS(=O)(=O)CC3)C(F)(F)F)cc2)cnc2cc(Cl)nn12` gave a remaining binding of 84% (cell-free assay, competition with immobilised ligand; 1 µM).
The remaining binding of `COc1cnc(Nc2cccc(S(N)(=O)=O)c2)nc1N1CCN(c2ccccc2)CC1` is reported as 96% (binding, competition with immobilised ligand; 1 µM).
With `Cc1cnc(Nc2ccc(C(=O)N3CCC(N4CCCC4)CC3)cc2)nc1-c1cc2ccccc2s1` the remaining binding was 69% (binding, competition with immobilised ligand; 1 µM).
